Experimental findings from ChEMBL document CHEMBL1147591, “A novel class of apical sodium-dependent bile acid transporter inhibitors: the amphiphilic 4-oxo-1-phenyl-1,4-dihydroquinoline derivatives” (Bioorg Med Chem Lett, 2004) are described below.

Assay [1] has as its system Ileal sodium/bile acid cotransporter (hamster). Kind of assay: Inhibition of ASBT as [3H]taurocholate uptake in hamster ileal ring at 30 ug/mL. The settings on record: Syrian hamster.
Assay [2] relates to Cricetinae gen. sp. Kind of assay: Evaluated for total non HDL- cholesterol in hamster at a dose of 0.3 mg/kg. In kind it is functional. The method, boiled down:
(§1)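 Chow-fed male Syrian golden hamsters dosed orally by gavage in 0.5% carboxymethylcellulose vehicle once daily in the evening for 14 consecutive days at 0.3, 1, 3, 10, 30 or 100 mg/kg/day. Chow and water were given freely and animals weighed daily. They were sacrificed the morning after the 14th dose. Serum was assayed for triglycerides, total cholesterol and lipoprotein cholesterol (VLDL+LDL, HDL).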

Assay [3] relates to Cricetinae gen. sp. The assay can be described thus: Evaluated for total non HDL- cholesterol in hamster at a dose of 1.0 mg/kg. In kind it is functional. In outline: as §1
The subject of assay [4] is Cricetinae gen. sp. The assay can be described thus: Evaluated for total non HDL- cholesterol in hamster at a dose of 100.0 mg/kg. In kind it is functional. In outline:
as §1

Assay [5] relates to Cricetinae gen. sp. The assay can be described thus: Evaluated for total non HDL- cholesterol in hamster at a dose of 3.0 mg/kg. In kind it is functional. The method, boiled down:
as §1

Assay [6] concerns Cricetinae gen. sp. The assay can be described thus: Evaluated for total non HDL- cholesterol in hamster at a dose of 30.0 mg/kg. In kind it is functional. In outline:
as §1

The subject of assay [7] is Cricetinae gen. sp. Kind of assay: Evaluated for total serum cholesterol in hamster at a dose of 10.0 mg/kg. In kind it is functional, Cricetulus griseus. In outline: as §1
Assay [8] relates to Cricetinae gen. sp. Kind of assay: Evaluated for total serum cholesterol in hamster at a dose of 100.0 mg/kg. In kind it is functional, Cricetulus griseus. The method, boiled down:
as §1

The test system of assay [9] is Cricetinae gen. sp. Kind of assay: Evaluated for total serum cholesterol in hamster at a dose of 3.0 mg/kg. In kind it is functional, Cricetulus griseus. The method, boiled down:
as §1

Assay [10] concerns Cricetinae gen. sp. The assay can be described thus: Evaluated for total serum cholesterol in hamster at a dose of 30.0 mg/kg. In kind it is functional. The method, boiled down:
as §1

In assay [11] the test system is Cricetinae gen. sp. The assay can be described thus: Evaluated for total triglycerides in hamster at a dose of 0.3 mg/kg. In kind it is functional, Cricetulus griseus. In outline:
as §1

Assay [12] relates to Cricetinae gen. sp. Kind of assay: Evaluated for total triglycerides in hamster at a dose of 1.0 mg/kg. In kind it is functional, Cricetulus griseus. In outline:
as §1

The test system of assay [13] is Cricetinae gen. sp. The assay can be described thus: Evaluated for total triglycerides in hamster at a dose of 10.0 mg/kg. In kind it is functional, Cricetulus griseus. In outline: as §1
The subject of assay [14] is Cricetinae gen. sp. Kind of assay: Evaluated for total triglycerides in hamster at a dose of 3.0 mg/kg. In kind it is functional, Cricetulus griseus. The method, boiled down: as §1
The test system of assay [15] is Cricetinae gen. sp. Kind of assay: Evaluated for total triglycerides in hamster at a dose of 30.0 mg/kg. In kind it is functional, Cricetulus griseus. The method, boiled down: as §1
For assay [16], the system named is Cricetinae gen. sp. The assay can be described thus: Evaluated for total serum cholesterol in hamster at a dose of 0.3 mg/kg. In kind it is functional. The method, boiled down:
as §1

Assay [17] concerns Cricetinae gen. sp. The assay can be described thus: Evaluated for total serum cholesterol in hamster at a dose of 1.0 mg/kg. In kind it is functional, Cricetulus griseus. The method, boiled down:
as §1

Assay [18] relates to Cricetinae gen. sp. Kind of assay: Evaluated for total HDL-cholesterol in hamster at a dose of 100.0 mg/kg. In kind it is functional. The method, boiled down: as §1
For assay [19], the system named is Cricetinae gen. sp. Kind of assay: Evaluated for total HDL-cholesterol in hamster at a dose of 3.0 mg/kg. In kind it is functional. The method, boiled down: as §1
Assay [20] relates to Cricetinae gen. sp. The assay can be described thus: Evaluated for total HDL-cholesterol in hamster at a dose of 30.0 mg/kg. In kind it is functional. The method, boiled down:
as §1

In assay [21] the test system is Cricetinae gen. sp. Kind of assay: Evaluated for total HDL-cholesterol in hamster at a dose of 0.3 mg/kg. In kind it is functional. In outline: as §1
Assay [22] relates to Cricetinae gen. sp. Kind of assay: Evaluated for total HDL-cholesterol in hamster at a dose of 1.0 mg/kg. In kind it is functional. The method, boiled down: as §1
Assay [23] deals with Cricetinae gen. sp. The assay can be described thus: Evaluated for total HDL-cholesterol in hamster at a dose of 10.0 mg/kg. In kind it is functional. In outline:
as §1

Assay [24] can be described thus: Ratio between total non HDL-cholesterol and HDL-cholesterol in hamster at a dose of 0.3 mg/kg. In kind it is functional. The method, boiled down: (§2)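 Chow-fed male Syrian golden hamsters were dosed by oral gavage in 0.5% carboxymethylcellulose each evening for 14 consecutive days, with free access to chow and water. Animals were weighed daily and killed the morning after the 14th dose. Serum lipoprotein cholesterol profiles were measured, and the ratio of non-HDL (VLDL plus LDL) cholesterol to HDL-cholesterol was calculated.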

Assay [25] in a line: Ratio between total non HDL-cholesterol and HDL-cholesterol in hamster at a dose of 1.0 mg/kg. In kind it is functional. The method, boiled down:
as §2

Assay [26] is described as follows: Ratio between total non HDL-cholesterol and HDL-cholesterol in hamster at a dose of 10.0 mg/kg. In kind it is functional. The method, boiled down:
as §2

The nature of assay [27]: Ratio between total non HDL-cholesterol and HDL-cholesterol in hamster at a dose of 100.0 mg/kg. In kind it is functional. In outline: as §2
Assay [28] can be described thus: Ratio between total non HDL-cholesterol and HDL-cholesterol in hamster at a dose of 3.0 mg/kg. In kind it is functional. In outline:
as §2

Assay [29] is described as follows: Ratio between total non HDL-cholesterol and HDL-cholesterol in hamster at a dose of 30.0 mg/kg. In kind it is functional. The method, boiled down:
as §2

In assay [30] the test system is Mesocricetus auratus. Kind of assay: Evaluated for total triglycerides in hamster at a dose of 100.0 mg/kg.
Assay [31] relates to Mesocricetus auratus. Kind of assay: Evaluated for total non HDL- cholesterol in hamster at a dose of 10.0 mg/kg.

One may read the inhibition as the drop in the measured response relative to a control, in per cent. A higher inhibition goes with a response far below the control.

In assay [1], `CCN(C(=O)c1cn(-c2cc(OC)cc(OCCCCCCCC[N+]34CCN(CC3)CC4)c2)c2cc(OC)ccc2c1=O)c1cc(F)cc(F)c1` displayed an inhibition at 30 µg/mL of 83%.

Compound `CCN(C(=O)c1cn(-c2cc(OC)cc(OCc3ccc(C[N+]45CCN(CC4)CC5)cc3)c2)c2cc(OC)ccc2c1=O)c1cc(F)cc(F)c1` came in with an inhibition at 30 µg/mL in [1] of 71%.

The compound `CCN(C(=O)c1cn(-c2cc(OC)cc(OC)c2)c2cc(OCCCCCCCC[N+]34CCN(CC3)CC4)ccc2c1=O)c1cc(F)cc(F)c1` returned an inhibition at 30 µg/mL in [1] of 94%.

`CCN(C(=O)c1cn(-c2cc(OC)cc(OC)c2)c2cc(OCc3ccc(C[N+]45CCN(CC4)CC5)cc3)ccc2c1=O)c1cc(F)cc(F)c1` registered an inhibition at 30 µg/mL in assay [1] of 71%.

The compound `CCN(C(=O)c1cn(-c2cc(OC)cc(OC)c2)c2cc(OCCCC[N+]34CCN(CC3)CC4)ccc2c1=O)c1cc(F)cc(F)c1` had an inhibition at 30 µg/mL in assay [1] of 24%.

Take `CCN(C(=O)c1cn(-c2cc(OC)cc(OC)c2)c2cc(OCCCCCCC[N+]34CCN(CC3)CC4)ccc2c1=O)c1cc(F)cc(F)c1.[Br-]`: the Non-HDL-C was determined as 75.7 mg/dL in the assay with Cricetinae gen. sp. [2]; 85.2 mg/dL in the assay on Cricetinae gen. sp. [3]; 57 mg/dL with Cricetinae gen. sp. [4]; 94.1 mg/dL in the assay on Cricetinae gen. sp. [5]; 78.9 mg/dL in the assay on Cricetinae gen. sp. [6]; 74.3 mg/dL in the assay with Mesocricetus auratus [31]. The TC was 144.1 mg/dL in the assay with Cricetinae gen. sp. [7]; 118.9 mg/dL in the assay with Cricetinae gen. sp. [8]; 174.3 mg/dL in the assay on Cricetinae gen. sp. [9]; 142.8 mg/dL in the assay on Cricetinae gen. sp. [10]; 157.4 mg/dL with Cricetinae gen. sp. [16]; 166.9 mg/dL in the assay on Cricetinae gen. sp. [17]. The TG with Cricetinae gen. sp. [11] was 142.7 mg/dL; in the assay on Cricetinae gen. sp. [12], 249.3 mg/dL; in the assay on Cricetinae gen. sp. [13] it was 217.6 mg/dL; with Cricetinae gen. sp. [14], 270.8 mg/dL; with Cricetinae gen. sp. [15] it was 235 mg/dL; in the assay on Mesocricetus auratus [30], 217.7 mg/dL. Further, the HDL-C in the assay on Cricetinae gen. sp. [18] came out at 61.9 mg/dL; with Cricetinae gen. sp. [19] it was 80.2 mg/dL; in the assay on Cricetinae gen. sp. [20], 63.9 mg/dL; with Cricetinae gen. sp. [21], 81.8 mg/dL; in the assay on Cricetinae gen. sp. [22] it was 81.7 mg/dL; with Cricetinae gen. sp. [23], 69.8 mg/dL. Moreover, the Ratio in assay [24] is reported as 0.9; in [25] it was 1.1; in assay [26], 1.1; in assay [27], 0.9; in [28], 1.2; in assay [29], 1.3. For the same compound, the inhibition at 30 µg/mL in [1] is 100%.

As for `CCN(C(=O)c1cn(-c2cc(OC)cc(OC)c2)c2cc(OC)ccc2c1=O)c1cc(F)cc(F)c1`, the inhibition at 30 µg/mL in assay [1] amounted to 64%.

With `CCN(C(=O)c1cn(-c2ccc(OC)cc2)c2cc(OC)ccc2c1=O)c1cc(F)cc(F)c1`, testing at 30 µg/mL in assay [1] gave an inhibition of 64%.

In turn, `CCN(C(=O)c1cn(-c2cc(OC)cc(OCCCCCC[N+]34CCN(CC3)CC4)c2)c2cc(OC)ccc2c1=O)c1cc(F)cc(F)c1` had an inhibition at 30 µg/mL in assay [1] of 83%.

As to `CCN(C(=O)c1cn(-c2ccc(OCc3ccc(C[N+]45CCN(CC4)CC5)cc3)cc2)c2cc(OC)ccc2c1=O)c1cc(F)cc(F)c1`, 30 µg/mL produced 41% inhibition in assay [1].

`CCN(C(=O)c1cn(-c2cc(OC)cc(OCCCCCCC[N+]34CCN(CC3)CC4)c2)c2cc(OC)ccc2c1=O)c1cc(F)cc(F)c1`: at 30 µg/mL the inhibition in [1] was 86%.

As to `CCN(C(=O)c1cn(-c2cc(OC)cc(OC)c2)c2cc(OCCCCC[N+]34CCN(CC3)CC4)ccc2c1=O)c1cc(F)cc(F)c1`, the inhibition at 30 µg/mL in assay [1] amounted to 67%.

In assay [1], `CCN(C(=O)c1cn(-c2cc(OC)cc(OC)c2)c2cc(OCCCCCC[N+]34CCN(CC3)CC4)ccc2c1=O)c1cc(F)cc(F)c1` had an inhibition at 30 µg/mL of 88%.
